The source made the active and inactive calls. The rule behind the calls is not given here.
How the values were obtained:
MV4-11 [1] = experiment: Cell cycle arrest in human MV4-11 cells assessed as accumulation at S-phase at 10 uM after 24 hrs by propidium iodide staining based flow cytometry (reference value: 28.91 to 29.71%); assay type: functional
RPTEC = experiment: Antiproliferative activity against human RPTEC cells after 72 hrs by CellTiter-Glo luminescent assay; assay type: cell-based
Summary of the method: (§1)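 HUV-EC-C, MRC5, RPTEC, A549, MDA-MB-231 and 22Rv1 cells seeded at 3×10⁴/mL and exposed to serially diluted compounds or DMSO. Viability read by CellTiter-Glo luminescence. Each dilution point run in triplicate, averaged, and fitted.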

MV4-11 [2] = experiment: Cell cycle arrest in human MV4-11 cells assessed as accumulation at G1-phase after 24 hrs by propidium iodide staining based flow cytometry; assay type: functional
[3] = biological target: T1, Bromodomain-containing protein 4 (Homo sapiens, UniProt O60885); experiment: Inhibition of BRD4 in human MV4-11 cells assessed as downregulation of Bcl2 mRNA expression after 6 hrs by RT-PCR analysis; assay type: cell-based
Summary of the method: (§2)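 MV4-11 cells at 5×10⁵/mL treated 6 h with various compound concentrations or DMSO. c-Myc, Bcl-2 and CDK6 transcripts quantified by qRT-PCR, normalized to B2M by the ΔΔCt method.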

MV4-11 [4] = experiment: Cell cycle arrest in human MV4-11 cells assessed as accumulation at G1-phase at 20 uM after 24 hrs by propidium iodide staining based flow cytometry (reference value: 61.39 to 63.23%); assay type: functional
CWR22R = experiment: Antiproliferative activity against human 22Rv1 cells after 72 hrs by CellTiter-Glo luminescent assay; assay type: functional, cell-based; summary of the method: as §1
MV4-11 [5] = experiment: Cell cycle arrest in human MV4-11 cells assessed as accumulation at S-phase at 20 uM after 24 hrs by propidium iodide staining based flow cytometry (reference value: 28.91 to 29.71%); assay type: functional
[6] = biological target: T1, Bromodomain-containing protein 4; experiment: Binding affinity to His-tagged BRD4 bromodomain-1 (unknown origin) expressed in Escherichia coli BL21(DE3) assessed as change in melting temperature at 100 uM by SYPRO orange dye based thermal shift assay
Summary of the method: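 Buffer of 20 mM HEPES pH 7.4, 100 mM NaCl and 1 mM DTT, with 5× SYPRO Orange and 5 µM BRD4_BD1. Compound at 100 µM or 0.5% DMSO, DMSO matched across wells. Heated at 2.5 °C/min from 25 to 95 °C. Tm compared with the DMSO control.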

MV4-11 [7] = experiment: Cell cycle arrest in human MV4-11 cells assessed as accumulation at G1-phase at 10 uM after 24 hrs by propidium iodide staining based flow cytometry (reference value: 61.39 to 63.23%); assay type: functional
MV4-11 [8] = experiment: Cell cycle arrest in human MV4-11 cells assessed as accumulation at G2-phase at 5 uM after 24 hrs by propidium iodide staining based flow cytometry (reference value: 7.76 to 8.93%); assay type: functional
MRC5 = experiment: Antiproliferative activity against human MRC5 cells after 72 hrs by CellTiter-Glo luminescent assay; assay type: cell-based; details: mrc5, 72 h; summary of the method: as §1
[9] = biological target: T1, Bromodomain-containing protein 4; experiment: (§3) Inhibition of His-tagged BRD4 bromodomain-1 (unknown origin) expressed in Escherichia coli BL21(DE3) at 20 uM using SGRGK(Ac)-GG-K(Ac)-GLG-K(Ac)-GGA-K(Ac)-RHRKVGG-K-Biotin as substrate preincubated for 15 mins followed by substrate addition measured after 10 mins by Alphascreen assay relative to control
Summary of the method: (§4)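 His-tagged BRD4_BD1 purified by Ni-NTA, anion exchange and gel filtration, tag retained. Assay buffer: 20 mM HEPES pH 7.4, 0.1% BSA, 0.01% Triton X-100, 1 mM DTT. Protein preincubated with compound 15 min at room temperature, biotinylated tetra-acetyl peptide added for 10 min, then streptavidin donor and nickel chelate acceptor beads for 60 min. Compounds screened at 20 and 5 µM; IC50 from three independent experiments.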

MV4-11 [10] = experiment: Antiproliferative activity against human MV4-11 cells after 72 hrs by CellTiter-Glo luminescent assay; assay type: functional, cell-based; details: MV4-11, 72 h
Summary of the method: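 MV4-11 cells in RPMI 1640 with 10% FBS and 1% penicillin/streptomycin, seeded at 1×10⁵/mL. Compounds or DMSO added about 1 h later, then incubated 72 h. Viability read by CellTiter-Glo luminescence. Each dilution point run in triplicate, averaged, and fitted for IC50.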

[11] = biological target: T1, Bromodomain-containing protein 4; experiment: Inhibition of BRD4 in human MV4-11 cells assessed as downregulation of c-MYC mRNA expression after 6 hrs by RT-PCR analysis; assay type: cell-based; summary of the method: as §2
MV4-11 [12] = experiment: Cell cycle arrest in human MV4-11 cells assessed as accumulation at G1-phase at 5 uM after 24 hrs by propidium iodide staining based flow cytometry (reference value: 61.39 to 63.23%); assay type: functional
[13] = biological target: T1, Bromodomain-containing protein 4; experiment: Inhibition of His-tagged BRD4 bromodomain-1 (unknown origin) expressed in Escherichia coli BL21(DE3) using SGRGK(Ac)-GG-K(Ac)-GLG-K(Ac)-GGA-K(Ac)-RHRKVGG-K-Biotin as substrate preincubated for 15 mins followed by substrate addition measured after 10 mins by Alphascreen assay; summary of the method: as §4
MDA-MB-231 = experiment: Antiproliferative activity against human MDA-MB-231 cells after 72 hrs by CellTiter-Glo luminescent assay; assay type: functional, cell-based; summary of the method: as §1
MV4-11 [14] = experiment: Cell cycle arrest in human MV4-11 cells assessed as accumulation at S-phase at 5 uM after 24 hrs by propidium iodide staining based flow cytometry (reference value: 28.91 to 29.71%); assay type: functional
MV4-11 [15] = experiment: Cell cycle arrest in human MV4-11 cells assessed as accumulation at G2-phase at 20 uM after 24 hrs by propidium iodide staining based flow cytometry (reference value: 7.76 to 8.93%); assay type: functional
HUVEC = experiment: Antiproliferative activity against HUVEC after 72 hrs by CellTiter-Glo luminescent assay; assay type: cell-based; details: human; summary of the method: as §1
[16] = biological target: T1, Bromodomain-containing protein 4; experiment: Inhibition of BRD4 in human MV4-11 cells assessed as downregulation of CDK6 mRNA expression after 6 hrs by RT-PCR analysis; assay type: cell-based; summary of the method: as §2
[17] = biological target: T1, Bromodomain-containing protein 4; experiment: as §3, with “5” for “20”; summary of the method: as §4
[18] = biological target: T1, Bromodomain-containing protein 4; experiment: Inhibition of BRD4 in human MV4-11 cells assessed as downregulation of c-MYC protein expression after 6 hrs by Western blot analysis; assay type: cell-based
Summary of the method: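 MV4-11 cells at 5×10⁵/mL treated 6 h with various compound concentrations or DMSO. Immunoblotted with anti-c-Myc (1:1000, 4 °C overnight), then anti-rabbit secondary (1:10000, 1 h, room temperature).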

MV4-11 [19] = experiment: Cell cycle arrest in human MV4-11 cells assessed as accumulation at G2-phase at 10 uM after 24 hrs by propidium iodide staining based flow cytometry (reference value: 7.76 to 8.93%); assay type: functional
A549 = experiment: Antiproliferative activity against human A549 cells after 72 hrs by CellTiter-Glo luminescent assay; assay type: functional, cell-based; summary of the method: as §1
[20] = biological target: T1, Bromodomain-containing protein 4; experiment: Inhibition of BRD4 (unknown origin) by Alphascreen assay; summary of the method: as §4

| SMILES | inhibition [3] | ΔTm [6] | inhibition [9] | inhibition [11] | IC50 [13] | inhibition [16] | inhibition [17] | inhibition [18] | other results |
| --- | --- | --- | --- | --- | --- | --- | --- | --- | --- |
| CCN1C(=O)c2cccc3c(S(=O)(=O)N4CCCC4)ccc1c23 | Dose-dependent effect | 3.4 °C | 99% | Dose-dependent effect | 6830 nM | Dose-dependent effect | 59% | Dose-dependent effect | Activity (MV4-11 [1]): 15.95%; Activity (RPTEC): Non-Toxic; Activity (MV4-11 [2]): Dose-dependent effect; Activity (MV4-11 [4]): 87.22%; Activity (CWR22R): Active; Activity (MV4-11 [5]): 9.88%; Activity (MV4-11 [7]): 80.04%; Activity (MV4-11 [8]): 5.47%; Activity (MRC5): Non-Toxic; IC50 (MV4-11 [10]): 11.7 µM; Activity (MV4-11 [12]): 73%; Activity (MDA-MB-231): Active; Activity (MV4-11 [14]): 21.52%; Activity (MV4-11 [15]): 2.9%; Activity (HUVEC): Non-Toxic; Activity (MV4-11 [19]): 4%; Activity (A549): Active |
| Cc1sc2c(c1C)C(c1ccc(Cl)cc1)=C[C@@H](CC(=O)OC(C)(C)C)c1nnc(C)n1-2 |  |  |  |  |  |  |  |  | IC50 [20]: 77 nM |
| CCN1C(=O)c2cccc3c(S(=O)(=O)N4CCC[C@@H]4C(=O)Nc4ccccc4)ccc1c23 |  | 13.9 °C | 100% |  | 1430 nM |  | 87% |  |  |
| CCN1C(=O)c2cccc3c(S(=O)(=O)NCCO)ccc1c23 |  | 13.2 °C | 100% |  | 1550 nM |  | 98% |  |  |
| CCN1C(=O)c2cccc3c(S(=O)(=O)N4CCC[C@@H]4C(=O)O)ccc1c23 | Dose-dependent effect | 10.5 °C | 98% | Dose-dependent effect | 3020 nM | Dose-dependent effect | 66% | Dose-dependent effect |  |
| CCN1C(=O)c2cccc3c(S(=O)(=O)N4CCC[C@@H]4C(=O)NN)ccc1c23 | Dose-dependent effect | 7.8 °C | 100% | Dose-dependent effect | 1020 nM | Dose-dependent effect | 93% | Dose-dependent effect |  |
